Columns and labels:
[1] = Growth inhibition of human BT549 cells after 48 hrs by coulter counting analysis; assay type: functional; conditions: BT-549, 48 h
Method in brief: (§1)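 NCI five-dose screen at 0.01-100 µM, diluted from DMSO stocks in buffered saline (final DMSO <1%). Cells at 6×10^4 cells/ml in RPMI 1640 with 10% FBS, in duplicate wells, at 37 °C under 5% CO2 for 48 h. Cells diluted tenfold in saline and Coulter-counted. GI50, TGI and LC50 taken from log concentration-growth inhibition curves.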

[2] = Growth inhibition of human LOXIMVI cells after 48 hrs by coulter counting analysis; assay type: functional; conditions: LOX IMVI; method in brief: as §1
[3] = Growth inhibition of human Hs 578T cells after 48 hrs by coulter counting analysis; assay type: functional; method in brief: as §1
[4] = tested on: NCI-H460; assay: Growth inhibition of human NCI-H460 cells at 10 uM after 48 hrs by sulforhodamine B assay relative to control; assay type: functional; conditions: NCI-H460, 48 h, read-out: GI
Method in brief: (§2)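 NCI-60 primary screen at a single 10 µM dose. Continuous 48 h exposure, with growth or viability estimated by sulforhodamine B protein staining. Reported as percent growth inhibition of treated cells relative to untreated growth.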

[5] = Growth inhibition of human UACC62 cells after 48 hrs by coulter counting analysis; assay type: functional; conditions: UACC-62, 48 h
Method in brief: (§3)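 NCI five-dose screen, 0.01-100 µM, from DMSO stocks diluted in buffer saline (final DMSO <1%). Cells grown in RPMI 1640 + 10% FBS, seeded at 6×10^4 cells/ml, in duplicate wells. Exposure 48 h at 37 °C, 5% CO2. Cells diluted 10-fold in saline and counted by Coulter counter. GI50 derived from log concentration–percent growth inhibition curves. Controls carried matching PBS/saline/DMSO.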

[6] = tested on: 786-0; assay: Growth inhibition of human 786-0 cells after 48 hrs by coulter counting analysis; assay type: functional; conditions: 786-0, 48 h; method in brief: as §1
[7] = tested on: NCI-H460; assay: Growth inhibition of human NCI-H460 cells after 48 hrs by coulter counting analysis; assay type: functional; conditions: NCI-H460, 48 h
Method in brief: (§4)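 Five-dose NCI-60 follow-up, 0.01–100 µM, made from DMSO stock in buffered saline (final DMSO <1%), in duplicate wells. Cells in RPMI 1640 with 10% FBS at 6×10^4 cells/ml, 37 °C, 5% CO2, 48 h. Cells diluted tenfold in saline, Coulter-counted and corrected for dilution. GI50, TGI and LC50 taken from log concentration–percent growth curves.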

[8] = tested on: Malme-3M; assay: Growth inhibition of human MALME-3M cells after 48 hrs by coulter counting analysis; assay type: functional; method in brief: as §1
[9] = Growth inhibition of human OVCAR5 cells after 48 hrs by coulter counting analysis; assay type: functional; conditions: OVCAR-5, 48 h; method in brief: as §4
[10] = tested on: U-251; assay: Growth inhibition of human U251 cells after 48 hrs by coulter counting analysis; assay type: functional; conditions: U-251, 48 h; method in brief: as §3
[11] = tested on: M14; assay: Growth inhibition of human M14 cells after 48 hrs by coulter counting analysis; assay type: functional; conditions: M14, 48 h; method in brief: as §1
[12] = tested on: CCRF-CEM; assay: Growth inhibition of human CCRF-CEM cells after 48 hrs by coulter counting analysis; assay type: functional; method in brief: as §1
[13] = Growth inhibition of human EKVX cells after 48 hrs by coulter counting analysis; assay type: functional; method in brief: as §1
[14] = Growth inhibition of human NCI-ADR-RES cells after 48 hrs by coulter counting analysis; assay type: functional; method in brief: as §4
[15] = tested on: SW-620; assay: Growth inhibition of human SW620 cells after 48 hrs by coulter counting analysis; assay type: functional; conditions: SW-620, 48 h; method in brief: as §4
[16] = tested on: SF-268; assay: Growth inhibition of human SF268 cells after 48 hrs by coulter counting analysis; assay type: functional; conditions: SF-268, 48 h; method in brief: as §4
[17] = molecular target: Glycogen synthase kinase-3 beta (Homo sapiens) (UniProt P49841); assay: Inhibition of GSK-3beta (unknown origin) at 20 uM after 30 mins by scintillation counting analysis relative to control
Method in brief: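 Recombinant kinases, cloned, expressed and purified in-house. Radiometric ³³P-ATP assay with kinase at ~10-50 nM final and 1-5 µg peptide or protein substrate. Compound at 20 µM final, in duplicate. Reaction started by adding ATP, run 30 min at ambient temperature, then spotted on P81 phosphocellulose. Plates washed in 1% phosphoric acid and counted by scintillation. No-substrate blank subtracted. Result is mean % activity change versus DMSO control.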

[18] = Growth inhibition of human RXF393 cells after 48 hrs by coulter counting analysis; assay type: functional; conditions: RXF 393, 48 h; method in brief: as §4
[19] = tested on: SN12C; assay: Growth inhibition of human SN12C cells after 48 hrs by coulter counting analysis; assay type: functional; method in brief: as §4
[20] = tested on: DU-145; assay: Growth inhibition of human DU145 cells after 48 hrs by coulter counting analysis; assay type: functional; conditions: DU-145, 48 h; method in brief: as §1
[21] = tested on: SNB-19; assay: Growth inhibition of human SNB19 cells after 48 hrs by coulter counting analysis; assay type: functional; conditions: SNB-19, 48 h; method in brief: as §4
[22] = tested on: MDA-MB-231; assay: Growth inhibition of human MDA-MB-231 cells after 48 hrs by coulter counting analysis; assay type: functional; conditions: MDA-MB-231, 48 h; method in brief: as §1
[23] = tested on: KM12; assay: Growth inhibition of human KM12 cells after 48 hrs by coulter counting analysis; assay type: functional; conditions: KM12, 48 h; method in brief: as §1
[24] = tested on: A498; assay: Growth inhibition of human A498 cells after 48 hrs by coulter counting analysis; assay type: functional; conditions: A498, 48 h; method in brief: as §1
[25] = Growth inhibition of human HOP92 cells after 48 hrs by coulter counting analysis; assay type: functional; conditions: HOP-92, 48 h; method in brief: as §1
[26] = Growth inhibition of human OVCAR8 cells after 48 hrs by coulter counting analysis; assay type: functional; conditions: OVCAR-8, 48 h; method in brief: as §4
[27] = tested on: MDA-MB-468; assay: Growth inhibition of human MDA-MB-468 cells at 10 uM after 48 hrs by sulforhodamine B assay relative to control; assay type: functional; conditions: MDA-MB-468, 48 h, read-out: GI; method in brief: as §2
[28] = tested on: SK-MEL-2; assay: Growth inhibition of human SK-MEL-2 cells after 48 hrs by coulter counting analysis; assay type: functional; conditions: SK-MEL-2, 48 h; method in brief: as §4
[29] = tested on: CCRF-CEM; assay: Growth inhibition of human CCRF-CEM cells at 10 uM after 48 hrs by sulforhodamine B assay relative to control; assay type: functional; conditions: read-out: GI
Method in brief: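 NCI-60 primary screen at a single dose of 10 µM with 48 h continuous exposure. Growth or viability read by sulforhodamine B protein staining and expressed as percent growth inhibition versus untreated cells.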

[30] = Growth inhibition of human MOLT4 cells after 48 hrs by coulter counting analysis; assay type: functional; conditions: MOLT-4, 48 h; method in brief: as §4
[31] = tested on: HL-60(TB); assay: Growth inhibition of human HL-60(TB) cells after 48 hrs by coulter counting analysis; assay type: functional; conditions: HL-60, 48 h
Method in brief: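 Five-dose screen (0.01-100 µM, DMSO-solubilized, under 1% DMSO final), cells in RPMI 1640 + 10% FBS at 6×10^4 cells/ml, duplicate wells, 37 °C, 5% CO2, 48 h. Cells then diluted tenfold in saline and counted by Coulter counter with dilution correction. Controls held buffer/saline/DMSO at matching dilutions. GI50 derived from log concentration-percent growth inhibition curves.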

Sequence of Glycogen synthase kinase-3 beta (Homo sapiens) (P49841 whole entry, looked up): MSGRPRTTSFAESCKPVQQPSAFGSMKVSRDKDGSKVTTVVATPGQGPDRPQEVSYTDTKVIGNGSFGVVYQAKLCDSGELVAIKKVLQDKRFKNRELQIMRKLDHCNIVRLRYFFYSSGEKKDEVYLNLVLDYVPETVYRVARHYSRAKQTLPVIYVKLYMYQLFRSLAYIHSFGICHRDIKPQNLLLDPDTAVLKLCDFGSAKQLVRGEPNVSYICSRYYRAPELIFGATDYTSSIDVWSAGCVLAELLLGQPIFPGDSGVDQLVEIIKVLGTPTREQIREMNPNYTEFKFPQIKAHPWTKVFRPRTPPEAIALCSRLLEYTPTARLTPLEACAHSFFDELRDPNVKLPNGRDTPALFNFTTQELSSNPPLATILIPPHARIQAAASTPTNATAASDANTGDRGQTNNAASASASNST

Structure (SMILES) | GI50 [1] | GI50 [2] | GI50 [3] | GI50 [5] | GI50 [6] | GI50 [7] | GI50 [8] | GI50 [9] | GI50 [10] | GI50 [11] | GI50 [12] | GI50 [14] | GI50 [15] | GI50 [16] | inhibition [17] | GI50 [18] | GI50 [19] | GI50 [20] | GI50 [21] | GI50 [22] | further results
COc1ccccc1/C=C/C(=O)c1c(O)cc2occc2c1OC | 28.2 µM | 30.1 µM | 38.2 µM | 23.7 µM | 35.3 µM | > 100 µM | 18.9 µM | > 100 µM | 18.9 µM | > 100 µM | 9.72 µM | 29.6 µM | > 100 µM | 22.2 µM | 17% | 14.9 µM | > 100 µM | 23.5 µM | 30.8 µM | 33.1 µM | inhibition of growth at 10 µM [4]: 61%; GI50 [13]: 33.7 µM; GI50 [23]: > 100 µM; GI50 [24]: 46 µM; GI50 [25]: 2.98 µM; GI50 [26]: 53.8 µM; inhibition of growth at 10 µM [27]: 84%; GI50 [28]: > 100 µM; inhibition of growth at 10 µM [29]: 63%
C=CCc1c2c(c(OC)c3ccoc13)C(=O)/C(=C/c1ccccc1OC)O2 | 4.44 µM | 3.13 µM | 5.29 µM | 4.14 µM | 6.29 µM | 3.46 µM | 19.8 µM | 3.57 µM | 3.53 µM | 8.19 µM | 3.44 µM | 2.82 µM | 4.24 µM | 3.73 µM | 56% | 2.47 µM | 4.85 µM | 3.19 µM | 5.83 µM | 4.59 µM | inhibition of growth at 10 µM [4]: 69%; GI50 [30]: 3.52 µM; GI50 [13]: 4.41 µM; GI50 [23]: 3.49 µM; GI50 [24]: 5.81 µM; GI50 [25]: 2.07 µM; GI50 [26]: 3.87 µM; GI50 [28]: 6.06 µM; inhibition of growth at 10 µM [29]: 63%
C=CCc1c(O)c(C(=O)/C=C/c2ccc(Cl)cc2)c(OC)c2ccoc12 | 3 µM | 1.63 µM | 4.02 µM | 2.88 µM | 4.83 µM | 3.2 µM | 2.74 µM | 2.8 µM | 2.3 µM | 5.08 µM | 3.33 µM | 2.23 µM | 2.56 µM | 3.25 µM | 80% | 1.72 µM | 4.96 µM | 3.85 µM | 2.85 µM | 4.3 µM | GI50 [30]: 2.61 µM; GI50 [13]: 7.23 µM; GI50 [23]: 3.72 µM; GI50 [24]: 2.77 µM; GI50 [25]: 1.69 µM; GI50 [26]: 3.04 µM; GI50 [28]: 3.97 µM
COc1c2ccoc2c(/C=C/C=O)c2oc(-c3ccccc3)cc(=O)c12 | 2.88 µM | 1.48 µM | 7.2 µM | 5.45 µM | 26.9 µM | 11.3 µM | 3.47 µM | 22.3 µM | 3.06 µM | 3.32 µM | 1.85 µM | 3.01 µM | 2.16 µM | 4.23 µM | 58% | 4.26 µM | 2.71 µM | 10.7 µM | 12 µM | 4.1 µM | GI50 [31]: 2.33 µM; GI50 [30]: 2.06 µM; GI50 [23]: 16.5 µM; GI50 [24]: 7.44 µM; GI50 [25]: 11.5 µM; GI50 [26]: 2.86 µM; GI50 [28]: 10.6 µM

— ChEMBL document CHEMBL3286372, “Design, synthesis and structure-activity relationship of novel semi-synthetic flavonoids as antiproliferative agents” (2014)
